Measurements taken from ChEMBL document CHEMBL1149327, “Punaglandins, chlorinated prostaglandins, function as potent Michael receptors to inhibit ubiquitin isopeptidase activity” (J Med Chem, 2004).

Tests used:
Type in all cases: functional, cell-based
HCT cell line [1] = assay: Cytotoxicity against wild type p21-l- gene in human colon tumor 116 (HCT 116) cell lines was determined
Method in brief: (§1)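 HCT 116 wild-type and isogenic p53- or p21-disrupted lines (McCoy's 5A, 10% FBS) seeded at 3.0 × 10^3/well, adhered 24 h, then treated at varying concentrations for 48 h, eight replicates, DMSO controls. Viability by MTS, absorbance 490 nm after 2–3 h, expressed as % of same-plate DMSO control; EC50 fitted from log concentration–response curve; done twice.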

HCT cell line [2] = assay: Cytotoxicity against wild type p53-l- gene in human colon tumor 116 (HCT 116) cell lines was determined; method in brief: as §1
HCT cell line [3] = assay: Cytotoxicity against wild type p53 gene in human colon tumor 116 (HCT 116) cell lines was determined; method in brief: as §1
HCT cell line [4] = assay: Cytotoxicity against wild type p21 gene in human colon tumor 116 (HCT 116) cell lines was determined; method in brief: as §1
RKO [5] = assay: Cytotoxicity against human RKO-E6 cell line; settings: RKOE6
Method in brief: (§2)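 RKO and RKO-E6 cells (DMEM, 10% FBS, 37 °C, 5% CO2) seeded at 5.0 × 10^3/well, adhered 24 h, then exposed to varying concentrations for 48 h, eight replicates, DMSO controls. MTS conversion read at 490 nm after 2–3 h; growth as % of same-plate DMSO control; EC50 from concentration–response curve. Assay run twice.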

RKO [6] = assay: Cytotoxicity against human RKO cell line; method in brief: as §2

Row | Compound | EC50 (HCT cell line [1]) [nM] | EC50 (HCT cell line [2]) [nM] | EC50 (HCT cell line [3]) [nM] | EC50 (HCT cell line [4]) [nM] | EC50 (RKO [5]) [nM] | EC50 (RKO [6]) [nM]
1 | CCCCC/C=C\C[C@@]1(O)C=C(Cl)C(=O)[C@@H]1[C@@H](OC(C)=O)[C@H](OC(C)=O)[C@H](CCCC(=O)OC)OC(C)=O | 40 | 40 | 40 | 47 |  | 
2 | CCCCC/C=C\C[C@@]1(O)C=C(Cl)C(=O)[C@@H]1C[C@H](OC(C)=O)[C@H](CCCC(=O)OC)OC(C)=O | 320 | 360 | 340 | 330 | 470 | 440
3 | CC/C=C/C/C=C\C[C@@]1(O)C=C(Cl)C(=O)/C1=C/[C@H](OC(C)=O)[C@H](CCCC(=O)OC)OC(C)=O | 300 | 370 | 320 | 290 |  | 
4 | CCCCC/C=C\C[C@@]1(O)C=C(Cl)C(=O)/C1=C/[C@H](OC(C)=O)[C@H](CCCC(=O)OC)OC(C)=O [PUNAGLANDIN 4] | 280 | 350 | 330 | 340 | 370 | 310
